Results on 4 compounds are retold here after ChEMBL document CHEMBL3098030, “Explorations of substituted urea functionality for the discovery of new activators of the heme-regulated inhibitor kinase” (J Med Chem, 2013).

Calls of active or inactive are those of the source. The rule behind the calls is not given here. Bounds are passed on as bounds.

The target of one data set is Eukaryotic translation initiation factor 2-alpha kinase 1 (Homo sapiens) (UniProt Q9BQI3). The data set is described as follows: Activation of HRI in human CRL2813 cells assessed as increase in CHOP protein expression at 10 uM after 6 hrs by Western blotting analysis. Type of data set: cell-based.
Sequence of Eukaryotic translation initiation factor 2-alpha kinase 1 (Homo sapiens) (Q9BQI3 whole entry): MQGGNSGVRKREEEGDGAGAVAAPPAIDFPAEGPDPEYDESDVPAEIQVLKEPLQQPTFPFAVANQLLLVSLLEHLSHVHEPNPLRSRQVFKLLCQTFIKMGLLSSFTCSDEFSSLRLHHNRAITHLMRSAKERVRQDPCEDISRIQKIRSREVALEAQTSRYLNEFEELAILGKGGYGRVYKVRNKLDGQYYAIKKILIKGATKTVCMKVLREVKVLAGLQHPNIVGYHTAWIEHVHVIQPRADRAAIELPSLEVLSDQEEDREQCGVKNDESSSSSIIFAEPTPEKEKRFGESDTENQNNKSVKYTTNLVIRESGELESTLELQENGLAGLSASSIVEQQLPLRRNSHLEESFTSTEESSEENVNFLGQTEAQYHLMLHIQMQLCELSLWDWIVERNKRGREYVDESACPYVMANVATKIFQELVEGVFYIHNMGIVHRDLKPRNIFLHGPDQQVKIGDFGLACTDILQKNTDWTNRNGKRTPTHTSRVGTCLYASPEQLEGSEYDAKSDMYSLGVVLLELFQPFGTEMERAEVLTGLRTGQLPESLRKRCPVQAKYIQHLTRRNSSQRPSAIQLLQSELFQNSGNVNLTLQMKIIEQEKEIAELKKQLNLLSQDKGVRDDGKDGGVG
Conditions: not given
The essentials: (§1)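 CRL-2813 melanoma cells grown in serum-containing medium without antibiotics to 70% confluence, treated 6 h (10 μM for CHOP/cyclin D1), lysed in M-PER on ice 30 min, protein by BCA. Equal protein on SDS-PAGE, probed with anti-pS51-eIF2α rabbit mAb, anti-total eIF2α mouse mAb, anti-CHOP, anti-cyclin D1, anti-actin. Three independent experiments.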
In the case of `O=C(Nc1ccc([N+](=O)[O-])cc1)N[C@H]1CC[C@H](Oc2ccc(F)cc2)CC1`, the outcome was Active.

On to `O=C(Nc1cccc(C(F)(F)F)c1)N[C@H]1CC[C@@H](Oc2ccc(F)cc2)CC1`, for which the result was Active.

Another data set shares this target. The data set can be described thus: Activation of HRI in human CRL-2813-pBISA-DL(ATF-4) reporter cells assessed as concentration required to obtain F-luciferase expression/R-luciferase expression ratio 3.
Conditions: not given
The essentials:
(§2)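 Stably transfected CRL-2813-pBISA-DL(ATF-4) reporter cells treated with compounds in dose-response; firefly and renilla luciferases read by dual glow luciferase kit. Activity = firefly/renilla (F/R) ratio normalized to DMSO-treated wells (set at 1). Triplicate points fitted to logistic sigmoidal model by nonlinear least squares; C3X = concentration giving F/R = 3, Emax = maximal F/R.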
As for `O=C(Nc1cccc(C(F)(F)F)c1)N[C@H]1CC[C@H](Oc2cccc(C(F)(F)F)c2)CC1`, the Activity was found to be 1.1 µM.

With `O=C(Nc1cccc(C(F)(F)F)c1)N[C@H]1CC[C@H](Oc2ccc(OC(F)(F)F)cc2)CC1`, the Activity was found to be 1.5 µM.

For the compound `O=C(Nc1ccc([N+](=O)[O-])cc1)N[C@H]1CC[C@H](Oc2ccc(F)cc2)CC1`, the Activity was 6.7 µM.

For the compound `O=C(Nc1cccc(C(F)(F)F)c1)N[C@H]1CC[C@@H](Oc2ccc(F)cc2)CC1`, the Activity was 4.5 µM.

Tested on in another data set: not listed separately
The data set is described as follows: Selectivity ratio of IC50 for mouse NIH/3T3 cells to IC50 for human CRL2813 cells. Type of data set: ADME, cell-based. Particulars: NIH/3T3 cells and CRL2813 cells, read-out: Ratio IC50.
Take `O=C(Nc1cccc(C(F)(F)F)c1)N[C@H]1CC[C@H](Oc2cccc(C(F)(F)F)c2)CC1`: the selectivity ratio is 2.5.

With `O=C(Nc1cccc(C(F)(F)F)c1)N[C@H]1CC[C@H](Oc2ccc(OC(F)(F)F)cc2)CC1`, the selectivity ratio turned out to be 4.9.

For another data set, the system named is NIH3T3. The data set can be described thus: Cytotoxicity against mouse NIH/3T3 cells after 5 days by SRB assay. Type of data set: cell-based. Particulars: NIH3T3, 120 h. The method in brief:
(§3)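 CRL-2813 melanoma or NIH/3T3 fibroblasts seeded in 96-well plates, exposed 5 days to 0.5–20 μM compound; fixed in cold 10% TCA, bound sulforhodamine B measured. % growth = 100×(T−T0)/(C−T0). IC50 derived; triplicate, three independent experiments.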
`O=C(Nc1cccc(C(F)(F)F)c1)N[C@H]1CC[C@H](Oc2cccc(C(F)(F)F)c2)CC1` gave an IC50 of 3.3 µM.

Regarding `O=C(Nc1cccc(C(F)(F)F)c1)N[C@H]1CC[C@H](Oc2ccc(OC(F)(F)F)cc2)CC1`, the IC50 stood at 3.4 µM.

In a further data set the target is Eukaryotic translation initiation factor 2-alpha kinase 1 (Homo sapiens) (UniProt Q9BQI3). The data set can be described thus: Activation of HRI in human CRL-2813-pBISA-DL(ATF-4) reporter cells assessed as reduction of ternary complex at 30 uM by dual-luciferase reporter gene assay relative to control.
Conditions: not given
The essentials: as §2
As for `O=C(Nc1cccc(C(F)(F)F)c1)N[C@H]1CC[C@H](Oc2cccc(C(F)(F)F)c2)CC1`, the Ratio was found to be 26.

Take `O=C(Nc1cccc(C(F)(F)F)c1)N[C@H]1CC[C@H](Oc2ccc(OC(F)(F)F)cc2)CC1`: the Ratio stood at 14.4.

Consider `O=C(Nc1ccc([N+](=O)[O-])cc1)N[C@H]1CC[C@H](Oc2ccc(F)cc2)CC1`, for which the Ratio was 9.

Take `O=C(Nc1cccc(C(F)(F)F)c1)N[C@H]1CC[C@@H](Oc2ccc(F)cc2)CC1`: the Ratio was 11.8.

Tested on in another data set: not listed separately
The data set is described as follows: Antiproliferative activity against human CRL2813 cells after 3 days by SRB assay in presence of non-targeting siRNA. It is filed as functional, cell-based. To be noted: CRL2813, 72 h. The essentials: (§4)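 CRL-2813 cells transiently transfected (Lipofectamine 2000) with HRI-targeting or non-targeting siRNA, then treated with compound dose range; proliferation by SRB after 3 days. IC50 calculated per siRNA condition; ratio is HRI-siRNA over non-targeting IC50. Triplicate, three independent experiments; mean±S.E.M.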
Consider `O=C(Nc1cccc(C(F)(F)F)c1)N[C@H]1CC[C@H](Oc2cccc(C(F)(F)F)c2)CC1`, for which the IC50 is 1.05 µM.

On to `O=C(Nc1cccc(C(F)(F)F)c1)N[C@H]1CC[C@H](Oc2ccc(OC(F)(F)F)cc2)CC1`, for which the half-maximal inhibitory concentration (IC50) is 0.85 µM.

In the case of `O=C(Nc1cccc(C(F)(F)F)c1)N[C@H]1CC[C@@H](Oc2ccc(F)cc2)CC1`, the IC50 came to 6 µM.

Another data set has as its system MCF7. The data set can be described thus: Antiproliferative activity against human MCF7 cells after 5 days by SRB assay in presence of HRI-targeting siRNA. It is filed as functional, cell-based. Particulars: MCF7, 120 h.
For `O=C(Nc1ccc([N+](=O)[O-])cc1)N[C@H]1CC[C@H](Oc2ccc(F)cc2)CC1`, the IC50 is greater than 30 µM.

For the compound `O=C(Nc1cccc(C(F)(F)F)c1)N[C@H]1CC[C@@H](Oc2ccc(F)cc2)CC1`, the IC50 is greater than 30 µM.

Tested on in another data set: not listed separately
The data set can be described thus: Antiproliferative activity against human CRL2813 cells after 3 days by SRB assay in presence of HRI-targeting siRNA. It is filed as functional, cell-based. To be noted: CRL2813, 72 h. The method in brief:
as §4
Regarding `O=C(Nc1cccc(C(F)(F)F)c1)N[C@H]1CC[C@H](Oc2cccc(C(F)(F)F)c2)CC1`, the IC50 turned out to be 4.9 µM.

Regarding `O=C(Nc1cccc(C(F)(F)F)c1)N[C@H]1CC[C@H](Oc2ccc(OC(F)(F)F)cc2)CC1`, the IC50 was 4.9 µM.

As to `O=C(Nc1cccc(C(F)(F)F)c1)N[C@H]1CC[C@@H](Oc2ccc(F)cc2)CC1`, the IC50 was determined as 10.4 µM.

In the next data set the target is Eukaryotic translation initiation factor 2-alpha kinase 1 (Homo sapiens) (UniProt Q9BQI3). The data set is described as follows: Activation of HRI in human CRL2813 cells assessed as reduction in cyclin D1 mRNA expression at 7.5 to 15 uM after 6 hrs by RT-PCR analysis. It is filed as cell-based.
Conditions: not given
The essentials:
(§5)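 CRL-2813 cells incubated with 7.5 or 15 μM compound for 6 h; CHOP and cyclin D1 mRNA measured by real-time PCR. Each run in triplicate, mean of three independent experiments ±S.E.M.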
For `O=C(Nc1ccc([N+](=O)[O-])cc1)N[C@H]1CC[C@H](Oc2ccc(F)cc2)CC1`, the outcome was Active.

With `O=C(Nc1cccc(C(F)(F)F)c1)N[C@H]1CC[C@@H](Oc2ccc(F)cc2)CC1`, the outcome was Active.

The target is the same in another data set. The data set is described as follows: Activation of HRI in human CRL2813 cells assessed as increase in CHOP mRNA expression at 7.5 to 15 uM after 6 hrs by RT-PCR analysis. It is filed as cell-based.
Conditions: not given
The method in brief:
as §5
Consider `O=C(Nc1ccc([N+](=O)[O-])cc1)N[C@H]1CC[C@H](Oc2ccc(F)cc2)CC1`, for which the result was Active.

Regarding `O=C(Nc1cccc(C(F)(F)F)c1)N[C@H]1CC[C@@H](Oc2ccc(F)cc2)CC1`, the outcome was Active.

Tested on in a further data set: not listed separately
The data set can be described thus: Antiproliferative activity against human CRL2813 cells after 5 days by SRB assay in presence of HRI-targeting siRNA. Particulars: CRL2813, 120 h. It is filed as functional, cell-based.
For the compound `O=C(Nc1ccc([N+](=O)[O-])cc1)N[C@H]1CC[C@H](Oc2ccc(F)cc2)CC1`, the IC50 was 12.2 µM.

For the compound `O=C(Nc1cccc(C(F)(F)F)c1)N[C@H]1CC[C@@H](Oc2ccc(F)cc2)CC1`, the IC50 amounted to 10.4 µM.

Tested on in another data set: not listed separately
The data set can be described thus: Cytotoxicity against human CRL2813 cells after 5 days by SRB assay. Type of data set: functional, cell-based. Particulars: CRL2813, 120 h. The essentials:
as §3
In the case of `O=C(Nc1cccc(C(F)(F)F)c1)N[C@H]1CC[C@H](Oc2cccc(C(F)(F)F)c2)CC1`, the IC50 was found to be 1.3 µM.

As for `O=C(Nc1cccc(C(F)(F)F)c1)N[C@H]1CC[C@H](Oc2ccc(OC(F)(F)F)cc2)CC1`, the IC50 came to 0.69 µM.

In turn, `O=C(Nc1ccc([N+](=O)[O-])cc1)N[C@H]1CC[C@H](Oc2ccc(F)cc2)CC1` had an IC50 of 2.3 µM.

`O=C(Nc1cccc(C(F)(F)F)c1)N[C@H]1CC[C@@H](Oc2ccc(F)cc2)CC1` yielded an IC50 of 2.6 µM.

A further data set deals with Eukaryotic translation initiation factor 2-alpha kinase 1 (Homo sapiens) (UniProt Q9BQI3). The data set is described as follows: Activation of HRI in human CRL-2813-pBISA-DL(ATF-4) reporter cells assessed as eIF2alpha phosphorylation after 10 hrs by dual-luciferase reporter gene assay in presence of siRNA relative to control.
Conditions: not given
The method in brief:
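CRL-2813-pBISA-DL(ATF-4) reporter cells transiently transfected (Lipofectamine 2000) with HRI-targeting or non-targeting siRNA for 48 h, then treated with compounds or DMSO for 10 h. Firefly/renilla ratio by dual luciferase assay, normalized to vehicle. Triplicate, three independent experiments; mean±S.E.M.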
Take `O=C(Nc1ccc([N+](=O)[O-])cc1)N[C@H]1CC[C@H](Oc2ccc(F)cc2)CC1`: the outcome was inactive.

Turning to `O=C(Nc1cccc(C(F)(F)F)c1)N[C@H]1CC[C@@H](Oc2ccc(F)cc2)CC1`, the result was inactive.

A further data set shares this target. The data set can be described thus: Activation of HRI in human CRL2813 cells assessed as reduction in cyclin D1 protein expression at 10 uM after 6 hrs by Western blotting analysis. Type of data set: cell-based.
Conditions: not given
The essentials: as §1
Turning to `O=C(Nc1ccc([N+](=O)[O-])cc1)N[C@H]1CC[C@H](Oc2ccc(F)cc2)CC1`, the result was Active.

Regarding `O=C(Nc1cccc(C(F)(F)F)c1)N[C@H]1CC[C@@H](Oc2ccc(F)cc2)CC1`, the outcome was Active.

Tested on in another data set: not listed separately
The data set is described as follows: Antiproliferative activity against human CRL2813 cells after 5 days by SRB assay in presence of non-targeting siRNA. It is filed as functional, cell-based. To be noted: CRL2813, 120 h.
As to `O=C(Nc1ccc([N+](=O)[O-])cc1)N[C@H]1CC[C@H](Oc2ccc(F)cc2)CC1`, the IC50 was 5.2 µM.

Turning to `O=C(Nc1cccc(C(F)(F)F)c1)N[C@H]1CC[C@@H](Oc2ccc(F)cc2)CC1`, the IC50 came out at 6 µM.

In the next data set the target is Eukaryotic translation initiation factor 2-alpha kinase 1 (Homo sapiens) (UniProt Q9BQI3). The data set can be described thus: Activation of HRI in human CRL2813 cells assessed as eIF2alpha phosphorylation after 6 hrs by Western blotting analysis. Type of data set: cell-based.
Conditions: not given
The essentials: as §1
As to `O=C(Nc1ccc([N+](=O)[O-])cc1)N[C@H]1CC[C@H](Oc2ccc(F)cc2)CC1`, the outcome was Active.

Consider `O=C(Nc1cccc(C(F)(F)F)c1)N[C@H]1CC[C@@H](Oc2ccc(F)cc2)CC1`, for which the outcome was Active.

Another data set relates to MCF7. The data set can be described thus: Antiproliferative activity against human MCF7 cells after 5 days by SRB assay in presence of non-targeting siRNA. It is filed as functional, cell-based. To be noted: MCF7, 120 h.
For `O=C(Nc1ccc([N+](=O)[O-])cc1)N[C@H]1CC[C@H](Oc2ccc(F)cc2)CC1`, the IC50 is 9.8 µM.

As for `O=C(Nc1cccc(C(F)(F)F)c1)N[C@H]1CC[C@@H](Oc2ccc(F)cc2)CC1`, the IC50 was found to be 11.3 µM.

Tested on in the next data set: not listed separately
The data set is described as follows: Ratio of IC50 for human CRL2813 cells after 3 days by SRB assay in presence of HRI-targeting siRNA to IC50 for human CRL2813 cells after 3 days by SRB assay in presence of non-targeting siRNA.
Conditions: not given
`O=C(Nc1ccc([N+](=O)[O-])cc1)N[C@H]1CC[C@H](Oc2ccc(F)cc2)CC1`: the “Ratio IC50” value worked out at 1.7.

As for `O=C(Nc1cccc(C(F)(F)F)c1)N[C@H]1CC[C@@H](Oc2ccc(F)cc2)CC1`, the “Ratio IC50” value is recorded as 1.7.
